We go through 23 compounds from ChEMBL document CHEMBL1141963, “Ketene aminal-based lactam derivatives as a novel class of orally active FXa inhibitors” (Bioorg Med Chem Lett, 2005).

For assay [1], the target named is T1, Coagulation factor X (Homo sapiens, UniProt P00742). The assay is described as follows: Inhibitory activity against human FXa.
Target sequence in this assay (P00742 41-179 limits assumed): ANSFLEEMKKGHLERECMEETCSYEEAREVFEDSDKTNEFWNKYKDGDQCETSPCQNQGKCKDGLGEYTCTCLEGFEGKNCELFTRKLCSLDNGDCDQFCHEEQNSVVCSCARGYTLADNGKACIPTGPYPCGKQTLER
Target sequence in this assay (P00742 235-488 limits assumed): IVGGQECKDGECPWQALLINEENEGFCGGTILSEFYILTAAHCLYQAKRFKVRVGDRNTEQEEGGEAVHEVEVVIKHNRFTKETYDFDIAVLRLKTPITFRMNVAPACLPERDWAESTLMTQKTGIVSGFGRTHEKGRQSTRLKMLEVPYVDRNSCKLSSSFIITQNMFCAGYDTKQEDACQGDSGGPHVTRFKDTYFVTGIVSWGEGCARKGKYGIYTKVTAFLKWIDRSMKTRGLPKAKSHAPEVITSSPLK
Assay [2] concerns the target T1, Coagulation factor X. Kind of assay: Anticoagulant potency in human plasma as measured by prothrombin time.
Target sequence in this assay (P00742 whole entry, looked up): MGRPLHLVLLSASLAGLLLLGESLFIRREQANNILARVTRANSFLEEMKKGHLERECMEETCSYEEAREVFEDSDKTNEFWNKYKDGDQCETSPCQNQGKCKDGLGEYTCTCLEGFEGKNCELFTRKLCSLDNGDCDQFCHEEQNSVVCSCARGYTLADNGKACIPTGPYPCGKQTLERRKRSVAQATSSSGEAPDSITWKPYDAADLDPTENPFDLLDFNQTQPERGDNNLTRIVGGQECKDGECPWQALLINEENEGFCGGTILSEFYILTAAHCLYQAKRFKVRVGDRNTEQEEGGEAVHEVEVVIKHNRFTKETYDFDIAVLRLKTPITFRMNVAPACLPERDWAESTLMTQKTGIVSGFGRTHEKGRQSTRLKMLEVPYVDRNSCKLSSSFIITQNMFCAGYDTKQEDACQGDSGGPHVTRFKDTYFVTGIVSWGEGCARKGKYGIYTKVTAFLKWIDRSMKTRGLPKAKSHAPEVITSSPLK
In assay [3] the target is Urokinase-type plasminogen activator (Homo sapiens, UniProt P00749). Kind of assay: Binding affinity to urokinase. The gist of the method: (§1)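 Human enzymes, each assayed against a low-molecular-weight synthetic substrate. Ki was calculated from IC50 assuming competitive inhibition, as Ki = IC50/(1 + [S]/Km), where [S] is the substrate concentration in the assay and Km the substrate's Michaelis constant. Values are averages of two independent determinations.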

A further assay concerns the target Coagulation factor IX (Homo sapiens, UniProt P00740). The assay is described as follows: Binding affinity to factor IXa. The procedure, abridged: as §1
In the next assay the target is Prothrombin (Homo sapiens, UniProt P00734). Kind of assay: Binding affinity to thrombin. The gist of the method:
as §1

Assay [4] in a line: Binding affinity to trypsin. Set-up: species or system Homo sapiens. The gist of the method: as §1
The target in the next assay is Plasma kallikrein (Homo sapiens, UniProt P03952). Kind of assay: Binding affinity to plasma kallikrein. The procedure, abridged: as §1
Assay [5] has as its target Vitamin K-dependent protein C (Homo sapiens, UniProt P04070). The assay is described as follows: Binding affinity to activated protein C. The procedure, abridged:
as §1

For another assay, the target named is Plasminogen (Homo sapiens, UniProt P00747). Kind of assay: Binding affinity to plasmin. The procedure, abridged: as §1
In assay [6] the target is Tissue-type plasminogen activator (Homo sapiens, UniProt P00750). The assay is described as follows: Binding affinity to tPA. The gist of the method:
as §1

For the next assay, the target named is Chymotrypsinogen B (Homo sapiens, UniProt P17538). Kind of assay: Binding affinity to chymotrypsin. The procedure, abridged: as §1
Another assay has as its target T2, Coagulation factor VII (Homo sapiens, UniProt P08709).
T2 sequence (P08709 whole entry): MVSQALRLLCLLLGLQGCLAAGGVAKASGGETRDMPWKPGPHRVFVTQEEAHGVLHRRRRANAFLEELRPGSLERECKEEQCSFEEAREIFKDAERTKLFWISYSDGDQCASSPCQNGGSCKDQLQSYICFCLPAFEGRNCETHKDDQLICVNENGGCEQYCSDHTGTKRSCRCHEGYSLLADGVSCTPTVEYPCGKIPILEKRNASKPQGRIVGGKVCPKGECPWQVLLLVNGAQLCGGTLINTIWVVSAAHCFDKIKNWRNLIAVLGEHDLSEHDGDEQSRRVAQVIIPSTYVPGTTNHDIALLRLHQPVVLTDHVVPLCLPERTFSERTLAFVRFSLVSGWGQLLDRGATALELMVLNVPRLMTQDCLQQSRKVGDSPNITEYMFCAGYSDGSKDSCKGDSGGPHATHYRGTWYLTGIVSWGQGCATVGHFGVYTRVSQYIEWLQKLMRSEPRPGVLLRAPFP
The assay is described as follows: Binding affinity to factor VIIa. The procedure, abridged: as §1

Sequence of Tissue-type plasminogen activator (P00750 whole entry): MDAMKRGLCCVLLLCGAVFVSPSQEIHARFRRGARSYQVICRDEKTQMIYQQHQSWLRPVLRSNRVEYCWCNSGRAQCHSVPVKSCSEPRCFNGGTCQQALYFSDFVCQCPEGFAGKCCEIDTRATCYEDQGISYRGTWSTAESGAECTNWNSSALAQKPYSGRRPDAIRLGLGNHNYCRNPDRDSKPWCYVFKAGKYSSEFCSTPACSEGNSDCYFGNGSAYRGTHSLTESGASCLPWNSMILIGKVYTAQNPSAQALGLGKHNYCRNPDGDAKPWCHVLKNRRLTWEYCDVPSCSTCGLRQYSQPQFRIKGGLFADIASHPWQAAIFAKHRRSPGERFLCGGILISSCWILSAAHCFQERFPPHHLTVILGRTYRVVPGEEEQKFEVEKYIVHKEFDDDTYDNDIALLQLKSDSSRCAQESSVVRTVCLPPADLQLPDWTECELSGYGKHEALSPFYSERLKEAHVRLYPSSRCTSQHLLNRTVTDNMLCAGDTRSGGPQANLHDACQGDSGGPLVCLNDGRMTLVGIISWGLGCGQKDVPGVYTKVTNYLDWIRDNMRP
Sequence of Plasma kallikrein (P03952 20-390 limits assumed): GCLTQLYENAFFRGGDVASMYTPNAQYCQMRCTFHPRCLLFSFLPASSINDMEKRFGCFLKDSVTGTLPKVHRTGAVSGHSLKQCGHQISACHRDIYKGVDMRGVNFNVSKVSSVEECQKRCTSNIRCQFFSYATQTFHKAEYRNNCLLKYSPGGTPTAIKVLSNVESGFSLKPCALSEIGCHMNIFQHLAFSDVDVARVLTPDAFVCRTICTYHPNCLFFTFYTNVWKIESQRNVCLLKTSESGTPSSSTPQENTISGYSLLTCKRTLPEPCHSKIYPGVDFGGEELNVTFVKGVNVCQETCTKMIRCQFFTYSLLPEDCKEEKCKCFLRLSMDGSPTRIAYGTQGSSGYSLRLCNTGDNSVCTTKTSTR
Sequence of Plasma kallikrein (P03952 391-638 limits assumed): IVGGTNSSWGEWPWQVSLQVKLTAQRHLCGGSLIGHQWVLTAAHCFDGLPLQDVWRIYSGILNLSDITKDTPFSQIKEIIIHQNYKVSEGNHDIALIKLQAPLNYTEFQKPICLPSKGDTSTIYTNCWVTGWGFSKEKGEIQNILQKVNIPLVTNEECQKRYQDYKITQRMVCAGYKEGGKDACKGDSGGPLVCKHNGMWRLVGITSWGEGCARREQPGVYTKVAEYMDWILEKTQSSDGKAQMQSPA
Sequence of Vitamin K-dependent protein C (P04070 43-197 limits assumed): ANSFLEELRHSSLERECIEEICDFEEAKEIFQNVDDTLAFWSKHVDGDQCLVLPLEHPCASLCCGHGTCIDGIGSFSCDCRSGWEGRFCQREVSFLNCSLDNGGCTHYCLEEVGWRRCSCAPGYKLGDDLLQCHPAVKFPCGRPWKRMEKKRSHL
Sequence of Vitamin K-dependent protein C (P04070 212-461 limits assumed): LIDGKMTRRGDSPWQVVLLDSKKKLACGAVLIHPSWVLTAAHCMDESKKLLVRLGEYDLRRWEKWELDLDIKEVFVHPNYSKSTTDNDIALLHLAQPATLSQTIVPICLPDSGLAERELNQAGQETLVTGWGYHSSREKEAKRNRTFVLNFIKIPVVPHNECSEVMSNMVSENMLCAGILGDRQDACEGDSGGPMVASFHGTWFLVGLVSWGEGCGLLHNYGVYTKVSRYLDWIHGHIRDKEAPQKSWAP
Sequence of Coagulation factor IX (P00740 47-191 limits assumed): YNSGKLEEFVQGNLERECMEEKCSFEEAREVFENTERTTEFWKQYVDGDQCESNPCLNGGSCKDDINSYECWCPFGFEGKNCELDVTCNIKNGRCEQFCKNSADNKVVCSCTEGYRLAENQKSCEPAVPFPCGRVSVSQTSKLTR
Sequence of Coagulation factor IX (P00740 227-461 limits assumed): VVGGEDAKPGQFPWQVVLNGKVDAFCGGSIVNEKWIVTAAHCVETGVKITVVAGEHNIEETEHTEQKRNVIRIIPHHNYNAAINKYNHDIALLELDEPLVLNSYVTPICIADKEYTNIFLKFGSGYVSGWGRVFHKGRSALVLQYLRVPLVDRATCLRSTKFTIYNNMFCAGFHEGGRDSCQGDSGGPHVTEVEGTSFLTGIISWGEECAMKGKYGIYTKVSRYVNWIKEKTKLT
Sequence of Plasminogen (P00747 97-580 limits assumed): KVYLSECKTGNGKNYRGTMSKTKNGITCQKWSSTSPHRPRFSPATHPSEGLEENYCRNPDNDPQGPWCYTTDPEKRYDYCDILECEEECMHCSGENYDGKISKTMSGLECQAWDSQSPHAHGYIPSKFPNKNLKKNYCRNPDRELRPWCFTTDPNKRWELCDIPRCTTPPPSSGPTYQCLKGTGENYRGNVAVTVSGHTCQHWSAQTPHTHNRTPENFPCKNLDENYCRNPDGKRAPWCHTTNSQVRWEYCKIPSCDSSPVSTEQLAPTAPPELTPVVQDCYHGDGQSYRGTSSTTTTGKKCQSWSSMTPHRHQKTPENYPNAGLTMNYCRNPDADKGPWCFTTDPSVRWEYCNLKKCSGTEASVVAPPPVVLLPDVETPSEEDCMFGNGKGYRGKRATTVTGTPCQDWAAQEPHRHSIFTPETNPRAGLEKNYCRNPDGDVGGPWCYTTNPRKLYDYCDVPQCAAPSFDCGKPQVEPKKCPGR
Sequence of Plasminogen (P00747 581-810 limits assumed): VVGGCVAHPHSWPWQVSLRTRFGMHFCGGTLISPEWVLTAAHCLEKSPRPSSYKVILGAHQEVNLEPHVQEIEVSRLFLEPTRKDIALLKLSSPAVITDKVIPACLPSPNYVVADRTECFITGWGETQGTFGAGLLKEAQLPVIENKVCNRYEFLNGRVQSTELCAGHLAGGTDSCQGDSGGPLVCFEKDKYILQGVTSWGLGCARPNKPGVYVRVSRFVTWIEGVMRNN
Sequence of Chymotrypsinogen B (P17538 34-164 limits assumed, other chains not shown): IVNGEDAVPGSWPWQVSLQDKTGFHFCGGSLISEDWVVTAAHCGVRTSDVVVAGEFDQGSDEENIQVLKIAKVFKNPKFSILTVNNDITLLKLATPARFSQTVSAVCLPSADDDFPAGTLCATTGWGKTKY
Sequence of Chymotrypsinogen B (P17538 167-263 limits assumed, other chains not shown): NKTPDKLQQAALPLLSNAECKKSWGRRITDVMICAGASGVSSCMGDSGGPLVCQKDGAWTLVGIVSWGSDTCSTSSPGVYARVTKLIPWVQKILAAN

A word on the IC50: it is the midpoint of a concentration-inhibition curve. On to `COc1cccc(N/C(=C\[N+](=O)[O-])N[C@H]2CCCCN(CC(=O)N3CCCC3)C2=O)c1`, for which the IC50 against Coagulation factor X [1] was found to be 6700 nM. In other words, the single-digit micromolar range.

On Coagulation factor X [1], `Cc1cc2cc(N/C(N[C@H]3CCCCN(CC(=O)N4CCCC4)C3=O)=C(/C#N)C(=O)NC(N)=O)ccc2o1` had an IC50 of 13 nM. This compound had a 2PT at Coagulation factor X [2] of 7 µM.

On to `CCO/C(O)=C(C#N)/C(=N\[C@H]1CCCCN(CC(=O)N2CCCC2)C1=O)Nc1ccc2oc(C)cc2c1`, for which it took 24 nM to reach half-maximal inhibition on Coagulation factor X [1] (IC50). Further, the 2PT on Coagulation factor X [2] came to 31 µM.

The compound `Cc1cc2cc(NC(=N/[C@H]3CCCCN(CC(=O)N4CCCC4)C3=O)/C(C#N)=C(\O)OC(C)(C)C)ccc2o1` displayed an IC50 at Coagulation factor X [1] of 57 nM. On Coagulation factor X [2], this compound returned a 2PT of 60 µM.

Turning to `COc1ccc(/C(O)=C(C#N)/C(=N\[C@H]2CCCCN(CC(=O)N3CCCC3)C2=O)Nc2ccc3oc(C)cc3c2)cc1`, at Coagulation factor X [1], the IC50 was found to be 13 nM. This compound also gave a 2PT at Coagulation factor X [2] of 36 µM.

`Cc1cc2cc(N/C(N[C@H]3CCCCN(CC(=O)N4CCCC4)C3=O)=C(/C#N)S(=O)(=O)C(C)C)ccc2o1`: half-maximal inhibition on Coagulation factor X [1] (IC50) required 647 nM. In other words, the sub-micromolar range.

Take `CN(C)c1ccc(N/C(=C\[N+](=O)[O-])N[C@H]2CCCCN(CC(=O)N3CCCC3)C2=O)cc1`: the IC50 against Coagulation factor X [1] is > 34000 nM.

In the case of `O=C(CN1CCCC[C@H](N/C(=C/[N+](=O)[O-])Nc2ccccc2)C1=O)N1CCCC1`, at Coagulation factor X [1], inhibition was half-maximal at 16500 nM (IC50).

For the compound `Cc1cc2cc(N/C(=C\[N+](=O)[O-])N[C@H]3CCCCN(CC(=O)N4CCCC4)C3=O)ccc2o1`, at Coagulation factor X [1], the IC50 was 51 nM.

On to `Cc1cc2cc(N/C(N[C@H]3CCCCN(CC(=O)N4CCCC4)C3=O)=C(/C#N)C(N)=O)ccc2o1`, for which, at Coagulation factor X [1], inhibition was half-maximal at 17 nM (IC50). This compound also returned a 2PT at Coagulation factor X [2] of 13 µM.

At Coagulation factor X [1], `COc1ccc(N/C(=C\[N+](=O)[O-])N[C@H]2CCCCN(CC(=O)N3CCCC3)C2=O)cc1C` yielded an IC50 of 3400 nM.

At Coagulation factor X [1], `Cc1cc2cc(NC(/C=C(\O)c3nccs3)=N/[C@H]3CCCCN(CC(=O)N4CCCC4)C3=O)ccc2o1` returned an IC50 of 10 nM. The compound also returned a 2PT at Coagulation factor X [2] of 31 µM.

`CN(C)c1cccc(N/C(=C\[N+](=O)[O-])N[C@H]2CCCCN(CC(=O)N3CCCC3)C2=O)c1`: on Coagulation factor X [1], inhibition was half-maximal at 2100 nM (IC50).

As usually defined, the Ki is the equilibrium dissociation constant of an inhibitor or competing ligand from its target. High values mean a looser hold on the target, low ones a stronger hold on the target. Compound `Cc1cc2cc(NC(=N/[C@H]3CCCCN(CC(=O)N4CCCC4)C3=O)/C(C#N)=C(\O)OCCCCO)ccc2o1` yielded an IC50 on Coagulation factor X [1] of 10 nM. For the same compound, the Ki at Coagulation factor X [1] was 12 nM; in assay [3], > 14000 nM; at Coagulation factor IX, > 10000 nM; on Prothrombin it was 6300 nM; in assay [4] it was > 5000 nM; on Plasma kallikrein it was > 19400 nM. Further, the Ki in [5] was > 21500 nM; on Plasminogen, > 22000 nM; in assay [6], 16000 nM; at Chymotrypsinogen B, 9420 nM; on Coagulation factor VII it was > 55000 nM. The compound further displayed a 2PT at Coagulation factor X [2] of 10 µM.

On Coagulation factor X [1], `COc1ccc(N/C(=C\[N+](=O)[O-])N[C@H]2CCCCN(CC(=O)N3CCCC3)C2=O)cc1` returned an IC50 of 3100 nM.

With `O=C(CN1CCCC[C@H](N/C(=C/[N+](=O)[O-])Nc2ccc3ccccc3c2)C1=O)N1CCCC1`, half-maximal inhibition against Coagulation factor X [1] (IC50) required 1000 nM.

Take `Cc1cc2cc(N/C(N[C@H]3CCCCN(CC(=O)N4CCCC4)C3=O)=C(/C#N)C(=O)N3CCC(C)CC3)ccc2o1`: it took 57 nM to reach half-maximal inhibition against Coagulation factor X [1] (IC50). The same compound gave a 2PT at Coagulation factor X [2] of 21 µM.

The compound `O=C(CN1CCCC[C@H](N/C(=C/[N+](=O)[O-])Nc2ccc3occc3c2)C1=O)N1CCCC1` displayed an IC50 on Coagulation factor X [1] of 539 nM.

For `Cc1ccc(N/C(=C\[N+](=O)[O-])N[C@H]2CCCCN(CC(=O)N3CCCC3)C2=O)cc1`, the IC50 on Coagulation factor X [1] was > 34000 nM.

Take `Cc1cc2cc(NC(=N/[C@H]3CCCCN(CC(=O)N4CCCC4)C3=O)/C(C#N)=C(\O)c3ccc(Cl)cc3)ccc2o1`: the IC50 against Coagulation factor X [1] is 13 nM. The 2PT at Coagulation factor X [2] turned out to be 62 µM.

`O=C(CN1CCCC[C@H](N/C(=C/[N+](=O)[O-])Nc2ccc3c(c2)CCO3)C1=O)N1CCCC1` registered an IC50 at Coagulation factor X [1] of 1500 nM.

For the compound `CCOP(=O)(OCC)/C(C#N)=C(\Nc1ccc2oc(C)cc2c1)N[C@H]1CCCCN(CC(=O)N2CCCC2)C1=O`, the IC50 against Coagulation factor X [1] came to 658 nM. For the same compound, the 2PT at Coagulation factor X [2] is > 60 µM.

At Coagulation factor X [1], `Cc1cc2cc(N/C(N[C@H]3CCCCN(CC(=O)N4CCCC4)C3=O)=C(/C#N)S(C)(=O)=O)ccc2o1` came in with an IC50 of 46 nM. The same compound gave a 2PT at Coagulation factor X [2] of 24 µM.
